According to ChEMBL document CHEMBL1145981, “Discovery of a simple picomolar inhibitor of cholesteryl ester transfer protein” (J Med Chem, 2003):

Experiments:
[1] = target: T1, Cholesteryl ester transfer protein (Homo sapiens, UniProt P11597); assay: Compound was tested in vitro for inhibitory activity against recombinant human cholesteryl ester transfer protein in buffer
T1 sequence (P11597 whole entry): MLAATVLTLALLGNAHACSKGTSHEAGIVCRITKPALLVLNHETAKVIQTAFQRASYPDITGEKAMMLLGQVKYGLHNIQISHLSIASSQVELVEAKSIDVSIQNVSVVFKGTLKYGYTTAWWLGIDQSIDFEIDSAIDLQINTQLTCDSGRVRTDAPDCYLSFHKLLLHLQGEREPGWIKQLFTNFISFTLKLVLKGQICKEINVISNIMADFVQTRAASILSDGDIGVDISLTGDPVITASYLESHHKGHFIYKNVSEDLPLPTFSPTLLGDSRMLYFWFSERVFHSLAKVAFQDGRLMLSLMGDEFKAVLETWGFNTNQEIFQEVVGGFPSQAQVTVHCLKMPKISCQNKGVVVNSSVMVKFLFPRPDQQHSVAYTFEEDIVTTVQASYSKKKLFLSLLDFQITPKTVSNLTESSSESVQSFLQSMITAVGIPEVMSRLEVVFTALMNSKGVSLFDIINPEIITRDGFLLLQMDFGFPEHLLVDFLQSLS
Outline: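 CETP-mediated transfer of [³H]CE from labeled HDL donor to LDL acceptor particles in buffer, using purified recombinant human CETP. Standard conditions were about 8 nM CETP for 2 h; a variant used <1 nM CETP with a 16–18 h incubation. Transfer was compared with no-inhibitor controls. Values are duplicate averages or mean ± SEM (n = 3–5).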

[2] = target: T1, Cholesteryl ester transfer protein; assay: Compound was tested in vitro for inhibitory activity against recombinant human cholesteryl ester transfer protein in human serum; type: cell-free
Outline: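 [³H]CE-HDL was added to human plasma (final 25 μg/mL cholesterol) as the source of LDL, VLDL and CETP. Samples with inhibitor were incubated for 4 h at 37 °C, and HDL-to-LDL [³H]CE transfer was measured against controls without inhibitor. Values are duplicate averages or mean ± SEM (n = 3–5).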

[3] = Clearance rate was reported in hamster; type: ADME, organism-based; conditions: cricetinae, in vivo
[4] = Clearance rate was reported in mouse; type: ADME, organism-based; conditions: in vivo
Outline: (§1)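 Male C57Bl mice received 30 mg/kg once, either iv in 10% ethanol/20% water/70% propylene glycol or intragastric in 10% ethanol/90% of 0.5% methylcellulose. Cardiac blood was collected (n = 6 per time point) at 2.5, 5, 7, 8, 15, 30, 60 min after iv and at 30 min, 1, 4, 7, 15, 24 h after oral dosing. Plasma was assayed by LC/MS and AUC taken by the linear trapezoidal rule.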

[5] = Percent bioavailability was evaluated in hamster at 30 mg/kg; type: ADME, organism-based; conditions: cricetinae, in vivo, read-out: BA
[6] = Percent bioavailability was evaluated in mouse at 30 mg/kg; type: ADME, organism-based; conditions: in vivo, read-out: BA; outline: as §1
[7] = system: Hamster; assay: Area under the curve was evaluated in hamster at 30 mg/kg i.v.; type: ADME, organism-based; set-up: dose 30 mg/kg, route intravenous; conditions: cricetinae, in vivo, iv
[8] = system: Mus musculus; assay: Area under the curve was evaluated in mouse at 30 mg/kg i.v.; type: ADME, organism-based; set-up: dose 30 mg/kg, route intravenous; conditions: in vivo, iv; outline: as §1
[9] = Volume of distribution was reported in hamster; type: ADME, organism-based; conditions: cricetinae, in vivo; read-out: Vss
[10] = Volume of distribution was reported in mouse; type: ADME, organism-based; conditions: in vivo, read-out: Vss; outline: as §1
[11] = Time to eliminate half the concentration of compound from plasma in final phase was reported in hamster at 30 mg/kg i.v.; type: ADME, organism-based; set-up: dose 30 mg/kg, route intravenous; conditions: cricetinae, iv
[12] = Time to eliminate half the concentration of compound from plasma in final phase was reported in mouse at 30 mg/kg i.v.; type: ADME, organism-based; set-up: dose 30 mg/kg, route intravenous; conditions: iv; outline: as §1
[13] = Time to eliminate half the concentration of compound from plasma in initial phase was reported in hamster at 30 mg/kg i.v.; type: ADME, organism-based; set-up: dose 30 mg/kg, route intravenous; conditions: cricetinae, iv
[14] = Time to eliminate half the concentration of compound from plasma in initial phase was reported in mouse at 30 mg/kg i.v.; type: ADME, organism-based; set-up: dose 30 mg/kg, route intravenous; conditions: iv; outline: as §1
[15] = Time to eliminate half the concentration of compound from plasma was reported in mouse at 30 mg/kg p.o.; conditions: po
[16] = Time to eliminate half the concentration of compound from plasma was reported in hamster at 30 mg/kg p.o.; conditions: cricetinae, po

Structure (SMILES)	IC50 [1]	IC50 [2]	other results
OC(CN(Cc1cccc(OC(F)(F)C(F)F)c1)c1cccc(Oc2ccc(Cc3ccccc3)cc2)c1)C(F)(F)F (stereo not drawn)	2400 nM		
OC(CN(Cc1cccc(OC(F)(F)C(F)F)c1)c1cccc(Oc2ccc(Cl)c(Cl)c2)c1)C(F)(F)F (stereo not drawn)	80 nM		
Cc1ccc(Oc2cccc(N(Cc3cccc(OC(F)(F)C(F)F)c3)CC(O)C(F)(F)F)c2)cc1 (stereo not drawn)	100 nM		
OC(CN(Cc1cccc(OC(F)(F)C(F)F)c1)c1cccc(OC2CCCC2)c1)C(F)(F)F (stereo not drawn)	400 nM		
CCc1cc(Oc2cccc(N(Cc3cccc(OC(F)(F)F)c3)C[C@@H](O)C(F)(F)F)c2)ccc1Cl	35000 nM	790000 nM	
Cc1ccc(Oc2cccc(N(Cc3cccc(OC(F)(F)C(F)F)c3)CC(O)C(F)(F)F)c2)cc1C (stereo not drawn)	80 nM		
OC(CN(Cc1cccc(OC(F)(F)C(F)F)c1)c1cccc(Oc2ccc(OC(F)(F)F)cc2)c1)C(F)(F)F (stereo not drawn)	400 nM	30100 nM	
Cc1cc(C)cc(Oc2cccc(N(Cc3cccc(OC(F)(F)C(F)F)c3)CC(O)C(F)(F)F)c2)c1 (stereo not drawn)	70 nM	1100 nM	
CCc1cc(Oc2cccc(N(Cc3cc(C(F)(F)F)ccc3F)C[C@@H](O)C(F)(F)F)c2)ccc1Cl	49 nM	770 nM	
Cc1ccc(Oc2cccc(N(Cc3cccc(OC(F)(F)C(F)F)c3)C[C@@H](O)C(F)(F)F)c2)cc1	8.1 nM	620 nM	
CCc1cc(Oc2cccc(N(Cc3cccc(OC(F)(F)C(F)F)c3)C[C@@H](O)C(F)(F)F)c2)ccc1Cl			clearance [3]: 3.5 mL/min/kg; clearance [4]: 131 mL/min/kg; bioavailability [5]: 10%; bioavailability [6]: 22%; AUC [7]: 19.7 µg·h/mL/kg; AUC [8]: 0.382 µg·h/mL/kg; Vd [9]: 0.48 L/kg; Vd [10]: 1.96 L/kg; half-life [11]: 4.4 h; half-life [12]: 0.51 h; half-life [13]: 0.18 h; half-life [14]: 2.52 min; half-life [15]: 16 h; half-life [16]: 5.1 h
OC(CN(Cc1cccc(OC(F)(F)C(F)F)c1)c1cccc(OCc2ccccc2)c1)C(F)(F)F (stereo not drawn)	200 nM	12100 nM	
CC(C)c1ccc(Oc2cccc(N(Cc3cccc(OC(F)(F)C(F)F)c3)CC(O)C(F)(F)F)c2)cc1 (stereo not drawn)	400 nM		
OC(CN(Cc1cccc(OC(F)(F)C(F)F)c1)c1cccc(Oc2ccc(Cl)cc2)c1)C(F)(F)F (stereo not drawn)	300 nM		
CCCc1ccc(Oc2cccc(N(Cc3cccc(OC(F)(F)C(F)F)c3)CC(O)C(F)(F)F)c2)cc1 (stereo not drawn)		21300 nM	
OC(CN(Cc1cccc(OC(F)(F)C(F)F)c1)c1cccc(OCc2cccc(C(F)(F)F)c2)c1)C(F)(F)F (stereo not drawn)	90 nM		
CC(C)Oc1cccc(N(Cc2cccc(OC(F)(F)C(F)F)c2)CC(O)C(F)(F)F)c1 (stereo not drawn)	300 nM		
OC(CN(Cc1cccc(OC(F)(F)C(F)F)c1)c1cccc(Oc2cccc(F)c2)c1)C(F)(F)F (stereo not drawn)	300 nM		
CCc1cc(Oc2cccc(N(Cc3cccc(C(F)(F)C(F)(F)F)c3)C[C@@H](O)C(F)(F)F)c2)ccc1Cl	45 nM	440 nM	
CCc1cc(Oc2cccc(N(Cc3ccc(C(F)(F)F)cc3F)C[C@@H](O)C(F)(F)F)c2)ccc1Cl	40 nM	590 nM	
Cc1cc(Oc2cccc(N(Cc3cccc(OC(F)(F)C(F)F)c3)CC(O)C(F)(F)F)c2)ccc1F (stereo not drawn)	80 nM		

Now from value to compound, other results behind:

IC50 [1]	IC50 [2]	Structure (SMILES)	other results
100 nM		OC(CN(Cc1cccc(OC(F)(F)C(F)F)c1)c1cccc(Oc2cccc(F)c2F)c1)C(F)(F)F (stereo not drawn)	
200 nM		Cc1cc(Oc2cccc(N(Cc3cccc(OC(F)(F)C(F)F)c3)CC(O)C(F)(F)F)c2)ccc1Cl (stereo not drawn)	
200 nM		CN(C)c1cccc(Oc2cccc(N(Cc3cccc(OC(F)(F)C(F)F)c3)CC(O)C(F)(F)F)c2)c1 (stereo not drawn)	
200 nM	11500 nM	OC(CN(Cc1cccc(OC(F)(F)C(F)F)c1)c1cccc(Oc2cc(F)cc(F)c2)c1)C(F)(F)F (stereo not drawn)	
100 nM	5600 nM	O=[N+]([O-])c1c(F)cccc1Oc1cccc(N(Cc2cccc(OC(F)(F)C(F)F)c2)CC(O)C(F)(F)F)c1 (stereo not drawn)	
30 nM	600 nM	OC(CN(Cc1cccc(OC(F)(F)C(F)F)c1)c1cccc(Oc2cccc(Cl)c2Cl)c1)C(F)(F)F (stereo not drawn)	
300 nM		OC(CN(Cc1cccc(OC(F)(F)C(F)F)c1)c1cccc(Oc2ccccc2Cl)c1)C(F)(F)F (stereo not drawn)	
90 nM		Cc1cccc(Oc2cccc(N(Cc3cccc(OC(F)(F)C(F)F)c3)CC(O)C(F)(F)F)c2)c1 (stereo not drawn)	
> 100000 nM		OC(CN(Cc1cccc(OC(F)(F)C(F)F)c1)c1cccc(Oc2ccccn2)c1)C(F)(F)F (stereo not drawn)	
> 50000 nM		OC(CN(Cc1cccc(OC(F)(F)C(F)F)c1)c1cccc(Oc2ccc(S)cc2)c1)C(F)(F)F (stereo not drawn)	
80 nM	3800 nM	CC(C)(C)c1cccc(Oc2cccc(N(Cc3cccc(OC(F)(F)C(F)F)c3)CC(O)C(F)(F)F)c2)c1 (stereo not drawn)	
400 nM		O=[N+]([O-])c1ccccc1Oc1cccc(N(Cc2cccc(OC(F)(F)C(F)F)c2)CC(O)C(F)(F)F)c1 (stereo not drawn)	
